For data set [1], the target named is T1, Nuclear factor erythroid 2-related factor 2 (Mus musculus) (UniProt Q60795).
T1 sequence (whole entry): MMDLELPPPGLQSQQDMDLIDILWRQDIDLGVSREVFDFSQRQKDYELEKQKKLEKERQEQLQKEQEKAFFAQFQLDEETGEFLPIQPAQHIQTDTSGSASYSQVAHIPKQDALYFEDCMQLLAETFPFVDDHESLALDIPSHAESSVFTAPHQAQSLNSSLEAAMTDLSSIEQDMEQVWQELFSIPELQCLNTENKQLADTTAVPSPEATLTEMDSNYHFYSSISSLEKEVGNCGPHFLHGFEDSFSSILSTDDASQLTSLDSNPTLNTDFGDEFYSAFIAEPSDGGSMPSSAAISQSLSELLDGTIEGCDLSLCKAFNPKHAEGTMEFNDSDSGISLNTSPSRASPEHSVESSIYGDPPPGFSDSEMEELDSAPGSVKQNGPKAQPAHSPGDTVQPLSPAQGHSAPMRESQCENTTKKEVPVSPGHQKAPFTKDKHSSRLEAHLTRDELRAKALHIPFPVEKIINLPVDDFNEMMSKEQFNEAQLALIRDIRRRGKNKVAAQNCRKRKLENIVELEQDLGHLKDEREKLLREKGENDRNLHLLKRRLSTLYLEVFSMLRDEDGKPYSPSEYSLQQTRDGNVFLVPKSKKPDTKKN
The data set can be described thus: Activation of Nrf2 in mouse RAW264.7 cells assessed as upregulation of HO1 protein expression at 50 uM after 6 hrs by Western blotting analysis relative to untreated control. The format is cell-based. Summed up:
(§1)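 HO-1 protein in whole-cell lysates (20 μg/lane) of serum-starved RAW264.7 cells after 6 h at 10-50 μM or 50 μM for 1-6 h in serum-free medium, 0.1% DMSO control. Chemiluminescent Western blot; HO-1 densitometry normalized to actin, mean of three experiments.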

For data set [2], the target named is T1, Nuclear factor erythroid 2-related factor 2 (Mus musculus). The data set can be described thus: Activation of Nrf2 in mouse RAW264.7 cells assessed as upregulation of HO1 protein expression at 50 uM after 4 hrs by Western blotting analysis relative to untreated control. Type of data set: cell-based. In a few lines: as §1
For data set [3], the target named is Mitogen-activated protein kinase 8 (Mus musculus) (UniProt Q91Y86). Nature of the data set: Activation of JNK1 in mouse RAW264.7 cells assessed as phosphorylation at Thr183/Tyr185 at 50 uM after 30 mins by Western blotting analysis. The format is cell-based. Summed up:
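Serum-starved RAW264.7 cells exposed in serum-free medium for 30 min to 4 h; 5 μM anisomycin for 30 min as positive control. Whole-cell lysates (30 μg/lane) blotted for JNKs dually phosphorylated at Thr183/Tyr185 and total JNKs, chemiluminescent detection.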
In general terms: Immunoblotting shows a protein as a band on a membrane.

The target in data set [4] is MAP kinase p38 (Homo sapiens) (UniProt O15264+Q15759+Q16539+P53778). Nature of the data set: Activation of p38MAPK in mouse RAW264.7 cells assessed as phosphorylation at Thr180/Tyr182 at 50 uM after 30 mins to 4 hrs by Western blotting analysis. The format is cell-based. The conditions noted are these: TDE = time-dependent effect. Summed up: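 p38 phosphorylation at Thr180/Tyr182 and total p38 probed in whole-cell lysates (35 μg/lane) of serum-starved RAW264.7 cells treated for 30 min to 4 h in serum-free medium. Positive controls were 5 μM anisomycin or 75 ng/mL EGF for 30 min. Chemiluminescent Western detection.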

Data set [5] has as its target T1, Nuclear factor erythroid 2-related factor 2 (Mus musculus). Nature of the data set: Activation of Nrf2 in mouse RAW264.7 cells assessed as reduction of KEAP1 protein level at 50 uM after 1 to 6 hr by Western blotting analysis. Type of data set: cell-based. The conditions noted are these: TDE = time-dependent effect. Summed up:
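Whole-cell lysates (20 μg/lane) from serum-starved RAW264.7 cells given 10-50 μM for 6 h or 50 μM for 1-6 h in serum-free medium, 0.1% DMSO vehicle. Keap1 and actin detected by chemiluminescent Western blot; Keap1 band intensity normalized to actin, mean of three experiments.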

Data set [6] shares this target. Nature of the data set: Activation of Nrf2 in mouse RAW264.7 cells assessed as upregulation of Hmox1 gene expression at 25 uM after 6 hrs by real-time PCR analysis relative to GAPDH mRNA expression. Type of data set: cell-based. In a few lines: (§2)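 RAW264.7 cells treated 6 h in serum-free medium, 0.1% DMSO control. Total RNA (2 μg) reverse transcribed; TaqMan qPCR for Hmox1 and Gapdh, 40 cycles. Relative expression by 2^−ΔΔCT, normalized to Gapdh; mean ± SD of three experiments.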
(In general: Real-time PCR tracks product formation cycle by cycle.)

For data set [7] the target is unchanged. Nature of the data set: Activation of Nrf2 in mouse RAW264.7 cells assessed as upregulation of Hmox1 gene expression at 10 to 50 uM after 6 hrs by real-time PCR analysis relative to GAPDH mRNA expression. The format is cell-based. Summed up:
as §2

Data set [8] has the same target. The data set can be described thus: Activation of Nrf2 in mouse RAW264.7 cells assessed as upregulation of Hmox1 gene expression at 50 uM after 6 hrs by real-time PCR analysis relative to GAPDH mRNA expression. Type of data set: cell-based. Summed up:
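Serum-starved RAW264.7 cells were exposed for 6 h in serum-free medium against a 0.1% DMSO control. Total RNA (2 μg) was reverse-transcribed, then TaqMan qPCR run for Hmox1 and Gapdh over 40 cycles. Crossing points were taken by second-derivative maximum, and fold change calculated by the 2^−ΔΔCT method normalized to Gapdh. Mean ± SD of three experiments.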

The nature of data set [9]: Drug metabolism in culture medium assessed as 7-O-galloylquercetin level. Type of data set: physicochemical. Summed up:
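Compound incubated in culture medium without cells. Medium aliquots diluted 1:1 in methanol with 5% acetic acid, centrifuged, and analysed by phenyl-column UPLC with negative-mode ESI-QqTOF MS.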

The test system of data set [10] is RAW264.7. The data set can be described thus: Drug uptake in mouse RAW264.7 cells measured per 10^6 cells at 50 uM after 3 hrs. Type of data set: ADME, cell-based. The conditions noted are these: raw264.7, 3 h. Summed up: (§3)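 Cells given 50 μM for up to 6 h, then scraped, washed twice in PBS and sonicated in methanol with 5% acetic acid. Supernatant analysed by UPLC on a phenyl column (water/1% acetic acid/methanol to methanol gradient, 35 °C) with negative ESI-QqTOF MS. Contents expressed as nmol per 10⁶ cells.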

The test system of data set [11] is RAW264.7. Nature of the data set: Drug uptake in mouse RAW264.7 cells at 50 uM after 10 mins. The settings on record: raw264.7, 10 min. Type of data set: ADME, cell-based. Summed up: as §3
In data set [12] the test system is RAW264.7. The data set can be described thus: Induction of ROS generation in mouse RAW264.7 cells at 10 to 50 uM after 2 hrs by flow cytometric analysis. Type of data set: functional, cell-based. In a few lines: (§4)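 Serum-starved RAW264.7 cells treated 2 h at 10-50 μM; 100 μM TBHP for 30 min as positive control. Medium replaced, cells loaded with 10 μM carboxy-H₂DCFDA for 15 min at 37 °C. Flow cytometry (488 nm excitation, 525 nm emission, 10,000 events) gave percentage of cells with raised ROS; mean ± SD of three experiments.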
Background: In flow cytometry, cells or beads pass a laser one at a time.

Data set [13] concerns RAW264.7. Nature of the data set: Induction of ROS generation in mouse RAW264.7 cells at 25 uM after 2 hrs by flow cytometric analysis. Type of data set: functional. In a few lines:
as §4

Active and inactive are the calls of the source. The rule behind the calls is not given here.

Mitogen-activated protein kinase 8 (Mus musculus), sequence (Q91Y86 whole entry): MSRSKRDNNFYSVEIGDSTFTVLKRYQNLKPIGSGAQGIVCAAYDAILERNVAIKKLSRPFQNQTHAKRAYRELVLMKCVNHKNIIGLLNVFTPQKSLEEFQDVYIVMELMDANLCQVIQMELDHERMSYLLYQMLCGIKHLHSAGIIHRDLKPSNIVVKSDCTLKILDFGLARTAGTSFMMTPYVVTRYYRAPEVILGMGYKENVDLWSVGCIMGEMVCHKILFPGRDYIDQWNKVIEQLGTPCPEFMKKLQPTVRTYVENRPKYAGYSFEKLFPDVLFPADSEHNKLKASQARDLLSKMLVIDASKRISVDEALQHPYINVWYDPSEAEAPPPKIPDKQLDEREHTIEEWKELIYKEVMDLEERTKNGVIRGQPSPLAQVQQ

As to `O=C(Oc1cc(O)c2c(c1)O[C@H](c1ccc(O)c(O)c1)[C@@H](O)C2=O)c1cc(O)c(O)c(O)c1`, the fold change (FC) in data set [1] turned out to be 2.5; in [2], 1.6; in [6], 4.8; in data set [8], 13.4. The result (in data set [3]; in the data set on RAW264.7 [12]) was Active. Moreover, the Activity result in [4] was “tde”; in [5], “tde”; in [7] it was “Dose-dependent effect”; in the data set with RAW264.7 [13] it was 19%. For the same molecule, in data set [9], the Drug metabolism entry is given as “Not Active”. The Drug uptake in the data set with RAW264.7 [10] was found to be 1.03 nmol; in the data set with RAW264.7 [11], 85%.

Values taken from ChEMBL document CHEMBL2331476, “A novel semisynthetic flavonoid 7-O-galloyltaxifolin upregulates heme oxygenase-1 in RAW264.7 cells via MAPK/Nrf2 pathway” (J Med Chem, 2013).
